{"source": "paper PMC7111624", "about": "(Phytochemistry, 2016)", "key": {"[1]": {"tested_on": "HK2", "test": "Western blot expression level in U87-MG cells: HK2", "type": "cell-based, human", "details": "10 µM, 48 h (Fig. S83)", "procedure,_shortened": "(§1)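 U87-MG cells were treated for 48 h with test compound (5 or 10 μM) or left untreated as control. Protein was extracted and analysed by western blot, with β-actin as internal loading control.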"}, "[2]": {"tested_on": "human erythrocytes", "test": "Intracellular K+ uptake in erythrocytes", "type": "cell-based", "details": "90 min", "procedure,_shortened": "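Fresh human blood was spun at 660 g for 10 min at 4 °C. Erythrocytes were washed three times in GNS buffer (50 g/L glucose, 9 g/L NaCl) and made into a 50% suspension. Cells were treated with test compound in isotonic KCl for 90 min at 37 °C, with a positive control ionophore, then stopped on ice. They were washed five times in cold GNS, haemolysed in water overnight, and digested in HNO3/HClO4. K+ was measured by atomic absorption against a KCl calibration curve.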"}, "[3]": {"tested_on": "PKM2", "test": "Western blot expression level in U87-MG cells: PKM2", "type": "cell-based, human", "details": "10 µM, 48 h (Fig. S83)", "procedure,_shortened": "as §1"}, "[4]": {"tested_on": "GLS", "test": "Western blot expression level in U87-MG cells: GLS", "type": "cell-based, human", "details": "10 µM, 48 h (Fig. S83)", "procedure,_shortened": "as §1"}, "[5]": {"tested_on": "FASN", "test": "Western blot expression level in U87-MG cells: FASN", "type": "cell-based, human", "details": "10 µM, 48 h (Fig. S83)", "procedure,_shortened": "as §1"}, "[6]": {"tested_on": "U251", "test": "SRB proliferation assay, U251 glioma cells", "type": "cell-based, human", "details": "HA vs U251", "procedure,_shortened": "(§2)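 Each ratio is the IC50 in normal human astrocytes divided by the IC50 in the glioma line. Glioma IC50 came from an SRB proliferation assay after 72 h of treatment across a concentration series. Doxorubicin was the positive control and untreated cells the negative control. Values are means ± S.D.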"}, "[7]": {"tested_on": "U87-MG cells", "test": "Cell cycle assay", "type": "cell-based, human", "details": "0.8 μM, 12 h"}, "[8]": {"tested_on": "U87-MG", "test": "SRB proliferation assay, U87-MG glioma cells", "type": "cell-based, human", "details": "HA vs U87-MG", "procedure,_shortened": "as §2"}, "[9]": {"tested_on": "C6", "test": "SRB proliferation assay, C6 glioma cells", "type": "cell-based, rat", "details": "HA vs C6", "procedure,_shortened": "as §2"}, "[10]": {"tested_on": "U251 cells", "test": "Cell cycle assay", "type": "cell-based, human", "details": "U251, 0.8 μM, 12 h"}, "[11]": {"tested_on": "human astrocytes (HA)", "test": "Growth inhibition of normal human astrocytes", "type": "cell-based", "details": "Astrocyte, read-out: IC50, human astrocytes (HA)"}, "[12]": {"tested_on": "SHG-44", "test": "SRB proliferation assay, SHG-44 glioma cells", "type": "cell-based, human", "details": "HA vs SHG-44", "procedure,_shortened": "as §2"}}, "data": [{"smiles": "CC(C)[C@@H]1NC(=O)[C@H](C)OC(=O)[C@@H](C(C)C)NC(=O)[C@@H](C(C)C)OC(=O)[C@H](C(C)C)NC(=O)[C@H](C)OC(=O)[C@@H](C(C)C)NC(=O)[C@@H](C(C)C)OC(=O)[C@H](C(C)C)NC(=O)[C@H](C)OC(=O)[C@@H](C(C)C)NC(=O)[C@@H](C(C)C)OC1=O", "note": "[Compound 1, valinomycin]", "values": [{"measurement": "expression level of HK2", "setting": "[1]", "result": "remarkably reduced expression levels"}, {"measurement": "+ % increase of intracellular K+ = (Compound−CON)/CON × 100%", "setting": "[2]; 0.01 μM", "result": 19.06, "unit": "%"}, {"measurement": "K+ (intracellular, erythrocytes)", "setting": "[2]; 0.01 μM", "result": "3.81 ± 0.01", "unit": "mg/mL"}, {"measurement": "+ % increase of intracellular K+ = (Compound−CON)/CON × 100%", "setting": "[2]; 0.05 μM", "result": 83.43, "unit": "%"}, {"measurement": "K+ (intracellular, erythrocytes)", "setting": "[2]; 0.05 μM", "result": "5.87 ± 0.00", "unit": "mg/mL"}, {"measurement": "+ % increase of intracellular K+ = (Compound−CON)/CON × 100%", "setting": "[2]; 0.1 μM", "result": 75.63, "unit": "%"}, {"measurement": "K+ (intracellular, erythrocytes)", "setting": "[2]; 0.1 μM", "result": "5.62 ± 0.01", "unit": "mg/mL"}, {"measurement": "expression level of PKM2", "setting": "[3]", "result": "little effect on the downregulation"}, {"measurement": "expression level of GLS", "setting": "[4]", "result": "remarkably reduced expression levels"}, {"measurement": "expression level of FANS", "setting": "[5]", "result": "remarkably reduced expression levels"}]}, {"smiles": "COc1cccc2c1C(=O)c1c(O)c3c(c(O)c1C2=O)C[C@@](O)(C(=O)CO)C[C@@H]3O[C@H]1C[C@H](N)[C@H](O)[C@H](C)O1", "note": "[Doxorubicin (DOX), Doxorubicin]", "values": [{"measurement": "Ratios of IC50HA/IC50GC, U251", "setting": "[6]", "result": 3}, {"measurement": "G0/G1, percentage of cells", "setting": "[7]", "result": 90.65, "unit": "%"}, {"measurement": "G2/GM, percentage of cells", "setting": "[7]", "result": 3.83, "unit": "%"}, {"measurement": "S, percentage of cells", "setting": "[7]", "result": 5.52, "unit": "%"}, {"measurement": "Compound(G0/G1)−CON(G0/G1)", "setting": "[7]; increase vs control", "result": 49.69, "unit": "%"}, {"measurement": "Ratios of IC50HA/IC50GC, U87-MG", "setting": "[8]", "result": 22}, {"measurement": "Ratios of IC50HA/IC50GC, C6", "setting": "[9]", "result": 17}, {"measurement": "G0/G1, percentage of cells", "setting": "[10]", "result": 71.45, "unit": "%"}, {"measurement": "G2/GM, percentage of cells", "setting": "[10]", "result": 13.04, "unit": "%"}, {"measurement": "S, percentage of cells", "setting": "[10]", "result": 15.51, "unit": "%"}, {"measurement": "Compound(G0/G1)−CON(G0/G1)", "setting": "[10]; increase vs control", "result": 26.97, "unit": "%"}, {"measurement": "IC50", "setting": "[11]", "result": "8.7 ± 1.2", "unit": "µM"}, {"measurement": "Ratios of IC50HA/IC50GC, SHG-44", "setting": "[12]", "result": 5}]}]}
